Laboratory results published in ChEMBL document CHEMBL4699498 (J Med Chem, 2020).
Activity calls are given as the source filed them. The rule behind the calls is not given here.

What was measured:
[1] = target: T1, Protein cereblon/Poly [ADP-ribose] polymerase 1 (Homo sapiens, UniProt P09874+Q96SW2); assay: Protac activity at CRBN/PARP1 in human LNCaP cells assessed as induction of PARP1 degradation measured after 24 hrs by Western blot analysis; format: cell-based
How it was run: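 Concentration-response over a wide range, 24 h exposure; PARP1 quantified by western blot and normalized to β-tubulin density; DC50 derived from two biologically independent experiments.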
Target sequence in this assay (P09874 whole entry): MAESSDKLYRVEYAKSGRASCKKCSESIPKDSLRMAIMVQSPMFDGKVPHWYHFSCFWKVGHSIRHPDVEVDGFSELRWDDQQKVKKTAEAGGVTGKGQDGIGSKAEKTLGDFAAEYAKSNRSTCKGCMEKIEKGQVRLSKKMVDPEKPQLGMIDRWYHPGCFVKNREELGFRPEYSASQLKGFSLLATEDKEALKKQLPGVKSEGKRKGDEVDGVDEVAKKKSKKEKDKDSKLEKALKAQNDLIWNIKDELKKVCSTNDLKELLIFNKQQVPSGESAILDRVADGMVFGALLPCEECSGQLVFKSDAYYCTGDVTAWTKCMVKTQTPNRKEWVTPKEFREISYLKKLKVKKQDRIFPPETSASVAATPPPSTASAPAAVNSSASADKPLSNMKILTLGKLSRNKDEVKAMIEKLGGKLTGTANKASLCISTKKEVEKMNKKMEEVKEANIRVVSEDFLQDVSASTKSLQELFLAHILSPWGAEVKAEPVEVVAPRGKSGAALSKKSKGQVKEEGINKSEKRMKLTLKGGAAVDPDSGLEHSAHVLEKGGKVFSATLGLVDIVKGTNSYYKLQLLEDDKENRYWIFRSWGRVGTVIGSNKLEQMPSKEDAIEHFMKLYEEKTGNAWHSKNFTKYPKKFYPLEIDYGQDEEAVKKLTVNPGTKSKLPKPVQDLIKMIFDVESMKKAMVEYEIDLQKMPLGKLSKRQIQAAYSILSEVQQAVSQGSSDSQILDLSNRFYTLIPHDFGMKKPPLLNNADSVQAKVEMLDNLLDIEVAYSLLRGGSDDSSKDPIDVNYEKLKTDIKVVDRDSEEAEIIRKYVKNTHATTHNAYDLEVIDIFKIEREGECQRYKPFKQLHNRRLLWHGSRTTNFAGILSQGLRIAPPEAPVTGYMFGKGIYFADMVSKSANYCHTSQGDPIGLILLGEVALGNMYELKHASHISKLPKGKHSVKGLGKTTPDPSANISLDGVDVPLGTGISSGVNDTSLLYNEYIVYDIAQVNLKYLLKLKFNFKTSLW
Target sequence in this assay (Q96SW2 whole entry): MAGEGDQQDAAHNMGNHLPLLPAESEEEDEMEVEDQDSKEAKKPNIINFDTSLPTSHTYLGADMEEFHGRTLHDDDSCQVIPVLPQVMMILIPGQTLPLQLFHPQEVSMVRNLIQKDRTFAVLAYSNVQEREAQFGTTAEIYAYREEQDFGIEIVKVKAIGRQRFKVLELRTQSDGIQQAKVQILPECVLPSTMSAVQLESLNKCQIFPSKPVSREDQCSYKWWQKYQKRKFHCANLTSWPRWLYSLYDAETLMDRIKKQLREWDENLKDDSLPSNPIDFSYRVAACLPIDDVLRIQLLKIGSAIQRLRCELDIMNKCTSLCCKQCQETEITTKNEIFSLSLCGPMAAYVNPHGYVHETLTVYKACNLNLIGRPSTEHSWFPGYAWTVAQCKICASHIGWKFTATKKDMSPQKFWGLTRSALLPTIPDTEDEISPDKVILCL

[2] = target: T1, Protein cereblon/Poly [ADP-ribose] polymerase 1; assay: Protac activity at CRBN/PARP1 in human CAPAN-1 cells assessed as induction of PARP1 degradation incubated for 24 hrs by Western blot analysis; format: cell-based
How it was run: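 Capan-1 cells were treated 24 h (1-1000 nM, or a wider dose range for DC50). Lysis was in RIPA buffer with protease inhibitors, and 20-30 μg protein was blotted. PARP1 was normalized to β-tubulin and to DMSO control, quantified by densitometry. DC50 came from two independent experiments.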
Target sequence in this assay (P09874 whole entry): as the sequence (P09874 whole entry) above
Target sequence in this assay (Q96SW2 whole entry): as the sequence (Q96SW2 whole entry) above

CAPAN-1 = assay: Potentiation of cisplatin induced antitumor activity against CAPAN-1 cells xenografted in Balb/c mouse administered intraperitoneally once daily for 5 days; format: functional; conditions: dose mg/kg 25-50, time 5.0 day
How it was run: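 Male BALB/c nude mice carried Capan-1 xenografts (5×10^6 cells s.c.), randomized at ~150 mm³ (6 per group). Treatment was 25 or 50 mg/kg intraperitoneally or 100 mg/kg by oral gavage, once daily on days 0-4. Cisplatin 6 mg/kg in saline was given intraperitoneally on day 2, 45 min after the partner drug. Tumor volume and body weight were measured 2-3 times weekly.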

L02 = assay: Cytotoxicity against human L02 cells assessed as reduction in cell viability incubated for 120 hrs by CCK-8 assay; format: cell-based; conditions: l02, 120 h
[3] = target: T1, Protein cereblon/Poly [ADP-ribose] polymerase 1; assay: Protac activity at CRBN/PARP1 in human SW-620 cells assessed as induction of PARP1 degradation at 30 nM incubated for 24 hrs in presence of NEDD8-activating E1 enzyme inhibitor MLN4924 by Western blot analysis; format: cell-based
Target sequence in this assay (P09874 2-1014 limits assumed): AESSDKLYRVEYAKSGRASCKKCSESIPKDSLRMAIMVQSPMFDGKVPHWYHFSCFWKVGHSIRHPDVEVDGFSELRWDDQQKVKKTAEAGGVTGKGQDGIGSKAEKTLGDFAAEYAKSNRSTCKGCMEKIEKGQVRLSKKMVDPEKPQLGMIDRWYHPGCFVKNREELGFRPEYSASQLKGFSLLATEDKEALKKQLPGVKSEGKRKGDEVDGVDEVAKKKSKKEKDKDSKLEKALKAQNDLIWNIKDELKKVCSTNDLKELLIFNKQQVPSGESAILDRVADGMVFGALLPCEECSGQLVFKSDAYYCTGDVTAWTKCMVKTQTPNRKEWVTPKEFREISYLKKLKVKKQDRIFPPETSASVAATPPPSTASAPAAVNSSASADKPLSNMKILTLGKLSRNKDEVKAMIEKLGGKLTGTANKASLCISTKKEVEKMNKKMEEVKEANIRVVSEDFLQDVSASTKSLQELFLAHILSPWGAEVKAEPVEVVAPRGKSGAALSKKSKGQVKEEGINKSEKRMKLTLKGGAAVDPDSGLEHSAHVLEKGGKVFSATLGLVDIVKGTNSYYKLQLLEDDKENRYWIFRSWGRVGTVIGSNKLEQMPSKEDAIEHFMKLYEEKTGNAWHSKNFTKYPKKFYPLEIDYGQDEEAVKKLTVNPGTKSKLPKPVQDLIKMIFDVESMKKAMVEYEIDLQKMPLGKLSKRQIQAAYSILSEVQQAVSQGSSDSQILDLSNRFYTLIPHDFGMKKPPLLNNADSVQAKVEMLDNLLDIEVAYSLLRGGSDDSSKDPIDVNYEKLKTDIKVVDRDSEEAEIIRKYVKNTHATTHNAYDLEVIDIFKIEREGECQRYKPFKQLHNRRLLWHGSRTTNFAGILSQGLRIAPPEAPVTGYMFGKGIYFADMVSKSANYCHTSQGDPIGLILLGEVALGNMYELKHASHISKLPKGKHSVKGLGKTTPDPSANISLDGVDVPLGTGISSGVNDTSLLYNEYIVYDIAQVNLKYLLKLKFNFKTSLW
Target sequence in this assay (Q96SW2 whole entry partner): as the sequence (Q96SW2 whole entry) above

HUVEC = assay: Cytotoxicity against HUVEC assessed as reduction in cell viability incubated for 120 hrs by CCK-8 assay; format: cell-based; conditions: human
[4] = target: T1, Protein cereblon/Poly [ADP-ribose] polymerase 1; assay: Protac activity at CRBN/PARP1 in human 22Rv1 cells assessed as induction of PARP1 degradation measured after 24 hrs by Western blot analysis; format: cell-based
How it was run: (§1)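 The cell line was treated 24 h across a concentration range. PARP1 was measured by western blot against β-tubulin. DC50 is the average of two biologically independent experiments.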
Target sequence in this assay (P09874 whole entry): as the sequence (P09874 whole entry) above
Target sequence in this assay (Q96SW2 whole entry): as the sequence (Q96SW2 whole entry) above

MCF-10A = assay: Cytotoxicity against human MCF-10A cells assessed as reduction in cell viability incubated for 120 hrs by CCK-8 assay; format: cell-based
[5] = target: T1, Protein cereblon/Poly [ADP-ribose] polymerase 1; assay: Protac activity at CRBN/PARP1 in human MDA-MB-468 cells assessed as induction of PARP1 degradation at 30 nM incubated for 1 to 24 hrs by Western blot analysis; format: cell-based; conditions: time hrs 1-24
Target sequence in this assay (P09874 2-1014 limits assumed): as the sequence (P09874 2-1014 limits assumed) above
Target sequence in this assay (Q96SW2 whole entry partner): as the sequence (Q96SW2 whole entry) above

[6] = AUCall in ICR mouse at 25 mg/kg, ip by LC-tandem mass spectrometry analysis; format: ADME, organism-based; set-up: dose 25 mg/kg; conditions: in vivo
How it was run: (§2)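 Female ICR mice (20-23 g, 6-7 weeks old, n = 3) received a single 25 mg/kg intraperitoneal dose formulated in 5% DMSO/15% Solutol HS15/80% D5W. Plasma was sampled at 0.5, 1, 2, 4, 6, 8 and 24 h and protein-precipitated with methanol. Compound was quantified by LC-MS/MS against a standard curve.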

MDA-MB-231 = assay: Antiproliferation activity against human MDA-MB-231 assessed as cell growth inhibition incubated for 7 days by CCK-8 assay; format: functional, cell-based; conditions: time 7.0 day
How it was run: (§3)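 Cells were sub-cultured at least twice and seeded for 24 h before dosing. Compounds came from 10 mM DMSO stocks, given as 10 points of 3-fold serial dilution starting at 10-20 μM. Incubation was about 7 days (Capan-1 13 days) at 37 °C, 5% CO2. Read-out was CCK-8 absorbance at 450 nm, as % growth versus DMSO wells (duplicate wells). IC50 was fitted by nonlinear regression; three independent experiments.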

[7] = target: T1, Protein cereblon/Poly [ADP-ribose] polymerase 1; assay: Protac activity at CRBN/PARP1 in human SW-620 cells assessed as induction of PARP1 degradation at 30 nM incubated for 24 hrs in presence of proteasome inhibitor carfilzomib by Western blot analysis; format: cell-based
Target sequence in this assay (P09874 2-1014 limits assumed): as the sequence (P09874 2-1014 limits assumed) above
Target sequence in this assay (Q96SW2 whole entry partner): as the sequence (Q96SW2 whole entry) above

HCC1937 = assay: Antiproliferation activity against human HCC1937 assessed as cell growth inhibition incubated for 7 days by CCK-8 assay; format: functional, cell-based; conditions: time 7.0 day; how it was run: as §3
[8] = target: T1, Protein cereblon/Poly [ADP-ribose] polymerase 1; assay: Protac activity at CRBN/PARP1 in human SW-620 cells assessed as induction of PARP1 degradation at 30 nM incubated for 24 hrs in presence of proteasome inhibitor MG132 by Western blot analysis; format: cell-based
Target sequence in this assay (P09874 2-1014 limits assumed): as the sequence (P09874 2-1014 limits assumed) above
Target sequence in this assay (Q96SW2 whole entry partner): as the sequence (Q96SW2 whole entry) above

[9] = Acute toxicity in Balb/c mouse xenografted with SW-620 cells assessed as lethality at 5 to 10 mg/kg, ip qd administered for 5 days in presence of TMZ; format: organism-based; conditions: in vivo, 120 h, dose 5-10 mg/kg, time 5 day
How it was run: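 In male BALB/c nude mice (5–6 weeks), s.c. SW620 xenografts (6×10^6 cells, right armpit) were grown to about 150 mm³, then randomised, 6 per group. The agent was given once daily for 5 days, orally or i.p., in 5% DMSO/20% PEG400/10% Cremophor EL/65% saline. TMZ 50 mg/kg was given orally once daily for 5 days from day 0, 45 min after the agent. Body weight was measured 2–3 times weekly.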

[10] = target: T1, Protein cereblon/Poly [ADP-ribose] polymerase 1; assay: Protac activity at CRBN/PARP1 in human HCC1937 cells assessed as induction of PARP1 degradation at 30 nM incubated for 1 to 24 hrs by Western blot analysis; format: cell-based; conditions: time hrs 1-24
Target sequence in this assay (P09874 2-1014 limits assumed): as the sequence (P09874 2-1014 limits assumed) above
Target sequence in this assay (Q96SW2 whole entry partner): as the sequence (Q96SW2 whole entry) above

[11] = Half-life in ICR mouse at 25 mg/kg, ip by LC-tandem mass spectrometry analysis; format: ADME, organism-based; conditions: in vivo; how it was run: as §2
[12] = target: T1, Protein cereblon/Poly [ADP-ribose] polymerase 1; assay: Protac activity at CRBN/PARP1 in human MDA-MB-436 cells assessed as induction of PARP1 degradation at 30 nM incubated for 24 hrs in presence of 0.1 to 1 uM PARP1 inhibitor olaparib by Western blot analysis
Target sequence in this assay (P09874 2-1014 limits assumed): as the sequence (P09874 2-1014 limits assumed) above
Target sequence in this assay (Q96SW2 whole entry partner): as the sequence (Q96SW2 whole entry) above

[13] = target: T1, Protein cereblon/Poly [ADP-ribose] polymerase 1; assay: Protac activity at CRBN/PARP1 in human MDA-MB-436 cells assessed as induction of PARP1 degradation at 30 nM incubated for 24 hrs in presence of proteasome inhibitor MG132 by Western blot analysis
[14] = target: T1, Protein cereblon/Poly [ADP-ribose] polymerase 1; assay: Protac activity at CRBN/PARP1 in human PC-3 cells assessed as induction of PARP1 degradation at 30 nM incubated for 1 to 24 hrs by Western blot analysis; format: cell-based; conditions: time hrs 1-24
[15] = target: T1, Protein cereblon/Poly [ADP-ribose] polymerase 1; assay: Protac activity at CRBN/PARP1 in human MDA-MB-436 cells assessed as induction of PARP1 degradation at 30 nM measured after 2 hrs by Western blot analysis
CWR22R = assay: Antiproliferation activity against human 22Rv1 assessed as cell growth inhibition incubated for 7 days by CCK-8 assay; format: functional, cell-based; conditions: time 7.0 day; how it was run: as §3
[16] = target: T1, Protein cereblon/Poly [ADP-ribose] polymerase 1; assay: Protac activity at CRBN/PARP1 in human HCC1937 cells assessed as induction of PARP1 degradation measured after 24 hrs by Western blot analysis; format: cell-based; how it was run: as §1
Target sequence in this assay (P09874 whole entry): as the sequence (P09874 whole entry) above
Target sequence in this assay (Q96SW2 whole entry): as the sequence (Q96SW2 whole entry) above

With `O=C(CCCCCCCCCCC(=O)N1CCN(C(=O)c2cc(Cc3n[nH]c(=O)c4ccccc34)ccc2F)CC1)NCCNc1cccc2c1C(=O)N(C1CCC(=O)NC1=O)C2=O` (stereo not drawn) the DC50 [1] was 1.08 nM, the DC50 [2] was 6.72 nM and the Activity (CAPAN-1) was “Dose-dependent effect”. The Activity (L02) was “Non-Toxic”, the Activity [3] was “inactive” and the Activity (HUVEC) was “Non-Toxic”. The DC50 [4] was 0.512 nM, the Activity (MCF-10A) was “Non-Toxic” and the Activity [5] was “Active”. The AUC [6] was 5320 ng·h/mL, the Activity (MDA-MB-231) was “Active” and the Activity [7] was “inactive”. For the same compound, the Activity (HCC1937) was “Active”, the Activity [8] was “inactive” and the Activity [9] was “Non-Toxic”. For the same compound, the Activity [10] was “Active”, the half-life [11] was 3.08 h and the Activity [12] was “inactive”. For the same compound, the Activity [13] was “inactive”, the Activity [14] was “Active” and the Activity [15] was “Active”. The Activity (CWR22R) was “Active” and the DC50 [16] was 0.384 nM.
